Test results taken from ChEMBL document CHEMBL1136958, “Design and optimization of renin inhibitors: Orally bioavailable alkyl amines” (Bioorg Med Chem Lett, 2009).
Calls of active or inactive are those of the source. The rule behind the calls is not given here.

Experiments:
Renin [1] = biological target: T1, Renin (Homo sapiens, UniProt P00797); assay: Inhibition of human recombinant renin in presence of human plasma by competitive radioimmunoassay; format: cell-free
T1 sequence (P00797 whole entry): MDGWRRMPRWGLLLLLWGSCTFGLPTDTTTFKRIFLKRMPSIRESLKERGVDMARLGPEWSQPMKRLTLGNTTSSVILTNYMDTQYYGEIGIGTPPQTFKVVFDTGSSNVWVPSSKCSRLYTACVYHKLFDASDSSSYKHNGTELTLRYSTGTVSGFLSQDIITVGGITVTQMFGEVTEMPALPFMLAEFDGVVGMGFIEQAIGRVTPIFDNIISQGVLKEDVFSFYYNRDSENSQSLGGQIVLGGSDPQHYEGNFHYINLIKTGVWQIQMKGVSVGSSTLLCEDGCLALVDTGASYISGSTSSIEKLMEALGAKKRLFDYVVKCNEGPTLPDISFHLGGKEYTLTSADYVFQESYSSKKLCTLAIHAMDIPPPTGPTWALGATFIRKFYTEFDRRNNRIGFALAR

Renin [2] = biological target: T1, Renin; assay: Inhibition of human recombinant renin
[3] = AUC (infinity) in rat at 10 mg/kg, po and 2 mg/kg, iv; format: ADME, organism-based; settings: plasma
Method in brief: (§1)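 Rats dosed with the fumarate salt at 10 mg/kg by oral route and 2 mg/kg intravenously. Plasma concentrations measured over time, and PK parameters derived from them.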

[4] = Cmax in rat at 10 mg/kg, po and 2 mg/kg, iv; format: ADME, organism-based; settings: in vivo; method in brief: as §1
[5] = Volume of distribution at steady state in rat at 10 mg/kg, po and 2 mg/kg, iv; format: ADME, organism-based; settings: in vivo, read-out: Vdss
[6] = Oral bioavailability in rat at 10 mg/kg; format: ADME, organism-based; settings: in vivo; method in brief: as §1
[7] = Clearance in rat at 2 mg/kg, iv; format: ADME, organism-based; parameters: dose 2 mg/kg, route intravenous; settings: in vivo; method in brief: as §1
[8] = Tmax in rat at 10 mg/kg, po and 2 mg/kg, iv; format: ADME, organism-based; settings: in vivo; method in brief: as §1
[9] = AUC (0 to t) in rat at 10 mg/kg, po and 2 mg/kg, iv; format: ADME, organism-based; settings: plasma; method in brief: as §1
[10] = Half life in rat at 10 mg/kg, po and 2 mg/kg, iv; format: ADME, organism-based; settings: in vivo; method in brief: as §1
in vivo = settings: rat, po
Rattus norvegicus = assay: Antihypertensive activity in double transgenic rat model assessed as reduction in blood pressure at 60 mg/kg, po administered on day 2 and day 3 after vehicle treatment on day 1; format: functional, organism-based; parameters: dose 60 mg/kg
Method in brief: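 Telemetered double transgenic rats carrying human angiotensinogen and human renin genes (n = 4). Vehicle given on day 1 with blood pressure monitored over 24 h. Oral gavage at 60 mg/kg at t = 24 h and 48 h, with blood pressure followed continuously by telemetry.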

Macaca fascicularis [11] = assay: Oral bioavailability in cynomolgus monkey; settings: in vivo
[12] = biological target: Voltage-gated inwardly rectifying potassium channel KCNH2 (Homo sapiens, UniProt Q12809); assay: Inhibition of human ERG by patch clamp assay
[13] = Oral bioavailability in dog; format: ADME, organism-based, Canis lupus familiaris; settings: in vivo
[14] = Terminal half life in dog; format: ADME, organism-based, Canis lupus familiaris; settings: in vivo, read-out: beta t1/2 (converted)
[15] = Solubility in water; format: physicochemical
Macaca fascicularis [16] = organism: Macaca fascicularis; assay: Terminal half life in cynomolgus monkey; settings: in vivo, read-out: beta t1/2 (converted)

Chain of Voltage-gated inwardly rectifying potassium channel KCNH2 (Q12809 whole entry): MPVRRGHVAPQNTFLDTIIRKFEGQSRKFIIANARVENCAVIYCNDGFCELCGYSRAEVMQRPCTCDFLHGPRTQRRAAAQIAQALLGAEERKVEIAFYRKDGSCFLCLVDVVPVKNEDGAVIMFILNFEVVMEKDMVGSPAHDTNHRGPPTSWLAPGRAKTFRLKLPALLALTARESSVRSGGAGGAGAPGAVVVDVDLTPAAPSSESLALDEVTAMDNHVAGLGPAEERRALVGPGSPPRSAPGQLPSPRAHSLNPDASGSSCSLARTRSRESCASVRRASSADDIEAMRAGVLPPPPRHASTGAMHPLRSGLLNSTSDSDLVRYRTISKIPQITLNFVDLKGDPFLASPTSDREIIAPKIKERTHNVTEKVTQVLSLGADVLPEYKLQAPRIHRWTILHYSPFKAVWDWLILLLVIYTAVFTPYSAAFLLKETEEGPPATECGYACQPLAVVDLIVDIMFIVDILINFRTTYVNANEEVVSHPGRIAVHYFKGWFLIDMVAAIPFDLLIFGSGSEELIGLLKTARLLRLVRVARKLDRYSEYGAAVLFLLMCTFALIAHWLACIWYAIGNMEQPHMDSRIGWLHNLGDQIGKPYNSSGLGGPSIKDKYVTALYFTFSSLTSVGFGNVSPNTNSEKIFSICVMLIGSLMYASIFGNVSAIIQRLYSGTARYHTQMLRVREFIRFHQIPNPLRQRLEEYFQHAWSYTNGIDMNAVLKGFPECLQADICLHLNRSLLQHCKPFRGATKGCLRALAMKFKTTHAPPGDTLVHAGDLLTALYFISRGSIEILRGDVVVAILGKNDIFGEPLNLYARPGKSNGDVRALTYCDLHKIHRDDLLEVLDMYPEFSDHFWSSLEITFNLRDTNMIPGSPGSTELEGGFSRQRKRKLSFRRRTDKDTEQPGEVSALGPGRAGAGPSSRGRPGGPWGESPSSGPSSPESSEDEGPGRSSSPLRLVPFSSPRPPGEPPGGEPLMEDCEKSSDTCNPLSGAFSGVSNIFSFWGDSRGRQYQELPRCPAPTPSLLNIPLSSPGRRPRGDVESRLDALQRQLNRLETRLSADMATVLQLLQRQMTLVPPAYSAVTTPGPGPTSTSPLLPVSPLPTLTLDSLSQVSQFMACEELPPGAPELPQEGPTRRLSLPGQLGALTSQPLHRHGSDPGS

CNC[C@H](CC1CCCCC1)NC(=O)N1CCC[C@@H]([C@@](O)(CCCCOC)c2cccc(F)c2F)C1
IC50 (Renin [1]): 20 nM
IC50 (Renin [2]): 0.14 nM

CNC[C@H](CC1CCCCC1)NC(=O)N1CCC[C@@H]([C@@H](OCCCO)c2cccc(Cl)c2)C1
IC50 (Renin [2]): 764 nM

CCOCCCO[C@@H](c1ccccc1)[C@@H]1CCCN(C(=O)N[C@H](CNC)CC2CCCCC2)C1.O=C(O)/C=C/C(=O)O
AUC(0-inf) [3]: 882 ng·h/mL
Cmax [4]: 91 ng/mL
Vd [5]: 22 L/kg
bioavailability [6]: 35.8%
clearance [7]: 59 mL/min/kg
Tmax [8]: 3 h

CNC[C@H](CC1CCCCC1)NC(=O)N1CCC[C@@H]([C@@](O)(CCCCOC)c2ccccc2)C1.O=C(O)/C=C/C(=O)O
AUC(0-inf) [3]: 689 ng·h/mL
Cmax [4]: 101 ng/mL
AUC(0-t) [9]: 547 ng·h/mL
bioavailability [6]: 33.6%
clearance [7]: 66 mL/min/kg
Tmax [8]: 2 h

COCCCC[C@@](O)(c1ccccc1)[C@@H]1CCCN(C(=O)N[C@H](CN)CC2CCCCC2)C1
IC50 (Renin [1]): 165 nM
IC50 (Renin [2]): 21 nM

CCOCCCO[C@@H](c1cccc(Cl)c1)[C@@H]1CCCN(C(=O)N[C@H](CN)CC2CCCCC2)C1
IC50 (Renin [1]): 190 nM
IC50 (Renin [2]): 5.5 nM

CNC[C@H](CC1CCCCC1)NC(=O)N1CCC[C@@H]([C@@](O)(CCCCOC)c2cccc(Br)c2)C1
IC50 (Renin [1]): 12 nM
IC50 (Renin [2]): 0.13 nM

CNC[C@H](CC1CCCCC1)NC(=O)N1CCC[C@@H]([C@@](O)(CCCCOC)c2cccc(C)c2)C1
IC50 (Renin [1]): 67 nM
IC50 (Renin [2]): 2.5 nM

CCOCCCC[C@@](O)(c1ccccc1)[C@@H]1CCCN(C(=O)N[C@H](CN)CC2CCCCC2)C1
IC50 (Renin [1]): 490 nM
IC50 (Renin [2]): 38 nM

COCCCOc1cc(C[C@@H](C[C@H](N)[C@@H](O)C[C@H](C(=O)NCC(C)(C)C(N)=O)C(C)C)C(C)C)ccc1OC.COCCCOc1cc(C[C@@H](C[C@H](N)[C@@H](O)C[C@H](C(=O)NCC(C)(C)C(N)=O)C(C)C)C(C)C)ccc1OC.O=C(O)/C=C/C(=O)O [ALISKIREN FUMARATE]
AUC(0-inf) [3]: 31 ng·h/mL
Cmax [4]: 4 ng/mL
bioavailability [6]: 1.2%
clearance [7]: 55 mL/min/kg
Tmax [8]: 0.1 h

CNC[C@H](CC1CCCCC1)NC(=O)N1CCC[C@@H]([C@@](O)(CCCCOC)c2cccc(F)c2)C1
IC50 (Renin [1]): 47 nM
IC50 (Renin [2]): 3 nM

CCOCCCC[C@@](O)(c1ccccc1)[C@@H]1CCCN(C(=O)N[C@H](CNC)CC2CCCCC2)C1.O=C(O)/C=C/C(=O)O
AUC(0-inf) [3]: 833 ng·h/mL
Cmax [4]: 135 ng/mL
Vd [5]: 55 L/kg
AUC(0-t) [9]: 745 ng·h/mL
bioavailability [6]: 48.3%
clearance [7]: 79 mL/min/kg
half-life [10]: 522 min
Tmax [8]: 3 h

CNC[C@H](CC1CCCCC1)NC(=O)N1CCC[C@@H]([C@@](O)(CCCCOC)c2cccc(F)c2)C1.O=C(O)/C=C/C(=O)O
AUC(0-inf) [3]: 510 ng·h/mL
Cmax [4]: 83 ng/mL
AUC(0-t) [9]: 433 ng·h/mL
bioavailability [6]: 21.1%
clearance [7]: 59 mL/min/kg
half-life [10]: 576 min
Tmax [8]: 2.7 h

COCCCOc1cc(C[C@@H](C[C@H](N)[C@@H](O)C[C@H](C(=O)NCC(C)(C)C(N)=O)C(C)C)C(C)C)ccc1OC
bioavailability (in vivo): 2.4%

CNC[C@H](CC1CCCCC1)NC(=O)N1CCC[C@@H]([C@@](O)(CCCCOC)c2cc(F)cc(Cl)c2)C1
IC50 (Renin [1]): 28 nM
IC50 (Renin [2]): 0.9 nM

COCCCC[C@@](O)(c1ccccc1)[C@@H]1CCCN(C(=O)N[C@H](CN)CC2CCCCC2)C1.O=C(O)/C=C/C(=O)O
AUC(0-inf) [3]: 192 ng·h/mL
Cmax [4]: 28 ng/mL
Vd [5]: 56 L/kg
AUC(0-t) [9]: 221 ng·h/mL
bioavailability [6]: 7.5%
clearance [7]: 46 mL/min/kg
half-life [10]: 306 min
Tmax [8]: 2.3 h

CNC[C@H](CC1CCCCC1)NC(=O)N1CCC[C@@H]([C@@H](OCCCOC)c2cccc(F)c2)C1
IC50 (Renin [2]): 58 nM

COCCCC[C@@](O)(c1cccc(Cl)c1)[C@@H]1CCCN(C(=O)N[C@H](CNCC(F)(F)F)CC2CCCCC2)C1
IC50 (Renin [1]): 1400 nM
IC50 (Renin [2]): 46 nM

CNC[C@H](CC1CCCCC1)NC(=O)N1CCC[C@@H]([C@@](O)(CCCCOC)c2cccc(C(F)(F)F)c2)C1
IC50 (Renin [1]): 389 nM
IC50 (Renin [2]): 7 nM

CCOCCCO[C@@H](c1ccccc1)[C@@H]1CCCN(C(=O)N[C@H](CN)CC2CCCCC2)C1
IC50 (Renin [2]): 55 nM

CCOCCCO[C@@H](c1ccccc1)[C@@H]1CCCN(C(=O)N[C@H](CNC)CC2CCCCC2)C1
IC50 (Renin [1]): 447 nM
IC50 (Renin [2]): 40 nM

CNC[C@H](CC1CCCCC1)NC(=O)N1CCC[C@@H]([C@@](O)(CCCCOC)c2cccc(C#N)c2)C1
IC50 (Renin [1]): 86 nM
IC50 (Renin [2]): 37 nM

CCOCCCO[C@@H](c1cccc(Cl)c1)[C@@H]1CCCN(C(=O)N[C@H](CNC)CC2CCCCC2)C1
IC50 (Renin [2]): 4 nM

CNC[C@H](CC1CCCCC1)NC(=O)N1CCC[C@@H]([C@@](O)(CCCCOC)c2cccc(OC(F)(F)F)c2)C1
IC50 (Renin [2]): 69 nM

CCOCCCO[C@@H](c1cccc(F)c1)[C@@H]1CCCN(C(=O)N[C@H](CNC)CC2CCCCC2)C1
IC50 (Renin [1]): 84 nM
IC50 (Renin [2]): 11 nM

CCOCCCO[C@@H](c1cccc(Cl)c1Cl)[C@@H]1CCCN(C(=O)N[C@H](CNC)CC2CCCCC2)C1
IC50 (Renin [2]): 125 nM

CNC[C@H](CC1CCCCC1)NC(=O)N1CCC[C@@H]([C@@H](OCCCOC)c2cccc(Cl)c2F)C1
IC50 (Renin [1]): 369 nM
IC50 (Renin [2]): 39 nM

CNC[C@H](CC1CCCCC1)NC(=O)N1CCC[C@@H]([C@@](O)(CCCCOC)c2cccc(Cl)c2F)C1
IC50 (Renin [1]): 27 nM
IC50 (Renin [2]): 0.1 nM

CNC[C@H](CC1CCCCC1)NC(=O)N1CCC[C@@H]([C@@](O)(CCCCOC)c2cccc(Cl)c2)C1 [listing 1 of 2 here]
IC50 (Renin [1]): 13 nM

CNC[C@H](CC1CCCCC1)NC(=O)N1CCC[C@@H]([C@@](O)(CCCCOC)c2ccccc2F)C1
IC50 (Renin [1]): 61 nM
IC50 (Renin [2]): 4 nM

CCNC[C@H](CC1CCCCC1)NC(=O)N1CCC[C@@H]([C@@](O)(CCCCOC)c2cccc(Cl)c2)C1
IC50 (Renin [1]): 154 nM
IC50 (Renin [2]): 6 nM

CCc1cccc([C@](O)(CCCCOC)[C@@H]2CCCN(C(=O)N[C@H](CNC)CC3CCCCC3)C2)c1
IC50 (Renin [1]): 285 nM
IC50 (Renin [2]): 9 nM

CCOCCCC[C@@](O)(c1ccccc1)[C@@H]1CCCN(C(=O)N[C@H](CNC)CC2CCCCC2)C1
IC50 (Renin [1]): 162 nM
IC50 (Renin [2]): 16 nM

COCCCO[C@@H](c1ccccc1)[C@@H]1CCCN(C(=O)N[C@H](CN)CC2CCCCC2)C1
IC50 (Renin [2]): 308 nM

CNC[C@H](CC1CCCCC1)NC(=O)N1CCC[C@@H]([C@@](O)(CCCCOC)c2cc(C)ccc2F)C1
IC50 (Renin [1]): 67 nM
IC50 (Renin [2]): 3.5 nM

CNC[C@H](CC1CCCCC1)NC(=O)N1CCC[C@@H]([C@@](O)(CCCCOC)c2ccccc2)C1
IC50 (Renin [1]): 64 nM
IC50 (Renin [2]): 7 nM

CNC[C@H](CC1CCCCC1)NC(=O)N1CCC[C@@H]([C@@](O)(CCCCOC)c2cccc(OC)c2)C1
IC50 (Renin [1]): 88 nM
IC50 (Renin [2]): 13 nM

CNC[C@H](CC1CCCCC1)NC(=O)N1CCC[C@@H]([C@@](O)(CCCCOC)c2cccc(Cl)c2)C1 [listing 2 of 2 here]
Activity (Rattus norvegicus): Active

CNC[C@H](CC1CCCCC1)NC(=O)N1CCC[C@@H]([C@@](O)(CCCCOC)c2ccccc2Cl)C1
IC50 (Renin [1]): 151 nM
IC50 (Renin [2]): 7 nM

CNC[C@H](CC1CCCCC1)NC(=O)N1CCC[C@@H]([C@@](O)(CCCCO)c2cccc(Cl)c2)C1
IC50 (Renin [1]): 315 nM
IC50 (Renin [2]): 21 nM

CNC[C@H](CC1CCCCC1)NC(=O)N1CCC[C@@H]([C@@H](OCCCOC)c2cccc(Cl)c2Cl)C1
IC50 (Renin [2]): 609 nM

CNC[C@H](CC1CCCCC1)NC(=O)N1CCC[C@@H]([C@@](O)(CCCCOC)c2cccc(Cl)c2F)C1.O=C(O)/C=C/C(=O)O
AUC(0-inf) [3]: 254 ng·h/mL
Cmax [4]: 28 ng/mL
Vd [5]: 16 L/kg
bioavailability [6]: 5.5%
clearance [7]: 30 mL/min/kg
half-life [10]: 480 min
Tmax [8]: 4.3 h

CNC[C@H](CC1CCCCC1)NC(=O)N1CCC[C@@H]([C@@](O)(CCCCOC)c2cccc(Cl)c2)C1.O=C(O)/C=C/C(=O)O
AUC(0-inf) [3]: 530 ng·h/mL
Cmax [4]: 73 ng/mL
bioavailability (Macaca fascicularis [11]): 17%
IC50 [12]: > 30 µM
bioavailability [13]: 38%
half-life [14]: 960 min
bioavailability [6]: 12.9%
solubility [15]: > 1000 µg/mL
clearance [7]: 33 mL/min/kg
half-life (Macaca fascicularis [16]): 960 min
Tmax [8]: 3.3 h
